Each block holds one compound with its values, some of them ahead of it.
Legend:
[1] = The relative effective concentration to induce same level of histone H4 acetylation of human T24 cells by MS-275 at 1 uM; assay type: functional, T-24
[2] = target: Histone deacetylase 1 (Homo sapiens, UniProt Q13547); assay: Inhibitory activity on partially purified recombinant human Histone deacetylase 1 (HDAC-1)
[3] = tested on: A549; assay: Inhibitory concentration against lung A549 cell line; assay type: functional, cell-based; conditions: Homo sapiens
How it was run: (§1)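 MTT assay: cells exposed to a range of compound concentrations for 72 h at 37 °C, 5% CO2. MTT added at 0.5 mg/mL final for 4 h, then solubilized with DMF/SDS buffer (pH 4.7) overnight; absorbance at 570 with 630 reference. OD converted to cell numbers via a standard growth curve.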

[4] = tested on: Fibroblast MRHF cell line; assay: Inhibitory concentration against normal fibroblast MRHF cell line; assay type: functional, cell-based; conditions: Homo sapiens; how it was run: as §1
[5] = tested on: NCI-H446; assay: Inhibitory concentration against lung H446 cell line; assay type: functional, cell-based; conditions: Homo sapiens; how it was run: as §1
[6] = tested on: HMEC; assay: Inhibitory concentration against normal epithelial HMEC cell line; assay type: functional, cell-based; conditions: Homo sapiens; how it was run: as §1
[7] = tested on: T-24; assay: Inhibitory concentration against bladder T24 cell line; assay type: functional, cell-based; conditions: Homo sapiens; how it was run: as §1
[8] = tested on: SW48; assay: Inhibitory concentration against colon SW48 cell line; assay type: functional, cell-based; conditions: Homo sapiens; how it was run: as §1
[9] = tested on: HCT-116; assay: Inhibitory concentration against colon HCT116 cell line; assay type: functional, cell-based; conditions: Homo sapiens; how it was run: as §1
[10] = tested on: DU-145; assay: Inhibitory concentration against prostate DU145 cell line; assay type: functional, cell-based; conditions: Homo sapiens; how it was run: as §1
[11] = tested on: MCF7; assay: Inhibitory concentration against breast MCF-7 cell line; assay type: functional, cell-based; conditions: Homo sapiens; how it was run: as §1
[12] = tested on: MDA-MB-231; assay: Inhibitory concentration against breast MDA-MB-231 cell line; assay type: functional, cell-based; conditions: Homo sapiens; how it was run: as §1
[13] = tested on: HCT-116; assay: In vivo percent inhibitory activity of intraperitoneally administered compound (40 mg/kg/day) against mice […] with HCT116 tumor; assay type: functional, Homo sapiens
How it was run: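 CD1 nude mice (18–22 g) implanted with 30 mg fragments of serially passaged A549 or HCT116 tumor; randomized at ~100 mm3 mean tumor volume, six per group. Daily intraperitoneal dosing (7 days/week) for 21 days, compound dissolved in DMSO; vehicle-only controls. Body weight and tumor volume monitored three times weekly; percent tumor growth inhibition versus vehicle.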

Histone deacetylase 1, sequence (Q13547 whole entry): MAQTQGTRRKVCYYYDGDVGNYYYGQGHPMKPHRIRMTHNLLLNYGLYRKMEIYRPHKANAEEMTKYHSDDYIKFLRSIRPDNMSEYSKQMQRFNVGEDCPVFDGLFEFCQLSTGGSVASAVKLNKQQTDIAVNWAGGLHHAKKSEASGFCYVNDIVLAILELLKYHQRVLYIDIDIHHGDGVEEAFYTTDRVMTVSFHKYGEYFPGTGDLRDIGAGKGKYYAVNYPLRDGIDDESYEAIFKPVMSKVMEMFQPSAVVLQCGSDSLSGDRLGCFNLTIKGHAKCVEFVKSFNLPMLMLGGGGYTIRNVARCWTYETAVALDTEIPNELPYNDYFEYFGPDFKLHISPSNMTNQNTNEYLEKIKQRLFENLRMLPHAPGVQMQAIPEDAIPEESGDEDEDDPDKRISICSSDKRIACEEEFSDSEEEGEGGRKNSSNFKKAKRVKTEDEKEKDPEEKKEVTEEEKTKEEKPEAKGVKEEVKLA

Structure (SMILES): O=C(/C=C/c1ccc(NS(=O)(=O)c2ccc(-c3ccccc3)cc2)cc1)NO
EC [1]: 1 µM

Structure (SMILES): COc1ccc(NC(=O)Nc2ccc(/C=C/C(=O)NO)cc2)cc1OC
IC50 [2]: 1 µM
EC [1]: >25 µM

Structure (SMILES): Nc1ccccc1NC(=O)/C=C/c1ccc(NS(=O)(=O)c2ccc(-c3ccccc3)cc2)cc1
IC50 [3]: 18 µM
IC50 [4]: > 25 µM
IC50 [5]: 8 µM
IC50 [6]: > 36 µM
IC50 [7]: > 36 µM
IC50 [8]: 30 µM
IC50 [9]: 15 µM
IC50 [10]: 15 µM
IC50 [11]: 29 µM
EC [1]: 15 µM
IC50 [12]: 18 µM

Structure (SMILES): Nc1ccccc1NC(=O)/C=C/c1ccc(NS(=O)(=O)c2cccc3oc4ccccc4c23)cc1
IC50 [2]: 0.4 µM
EC [1]: 10 µM

Structure (SMILES): O=C(/C=C/c1ccc(NS(=O)(=O)c2cccc3ccccc23)cc1)NO
EC [1]: 5 µM

Structure (SMILES): Nc1ccccc1NC(=O)/C=C/c1ccc(NS(=O)(=O)c2cccc3ccccc23)cc1
IC50 [2]: 3 µM
EC [1]: 10 µM

Structure (SMILES): Cc1ccc(S(=O)(=O)Nc2ccc(/C=C/C(=O)NO)cc2)cc1
EC [1]: 10 µM

Structure (SMILES): O=C(/C=C/c1ccc(NS(=O)(=O)c2cccc3cccnc23)cc1)NO
EC [1]: 25 µM

Structure (SMILES): O=C(/C=C/c1ccc(S(=O)(=O)Nc2ccc(-c3ccccc3)cc2)cc1)NO
EC [1]: 1 µM

Structure (SMILES): COc1ccc(S(=O)(=O)Nc2ccc(/C=C/C(=O)NO)cc2)cc1
EC [1]: 5 µM

Structure (SMILES): Nc1ccccc1NC(=O)c1ccc(CNC(=O)OCc2cccnc2)cc1 [ENTINOSTAT]
IC50 [3]: 8 µM
IC50 [4]: > 37 µM
IC50 [5]: 1 µM
IC50 [6]: > 37 µM
IC50 [7]: 2.5 µM
IC50 [8]: 5 µM
IC50 [9]: 0.6 µM
IC50 [10]: 1 µM
IC50 [11]: 5 µM
IC50 [12]: 3 µM

Structure (SMILES): CC(/C=C/C(=O)NO)=C\[C@@H](C)C(=O)c1ccc(N(C)C)cc1 [TRICHOSTATIN]
IC50 [3]: 4.5 µM
IC50 [4]: 36 µM
IC50 [5]: 1.5 µM
IC50 [6]: 32 µM
IC50 [7]: 4 µM
IC50 [8]: 5 µM
IC50 [9]: 0.9 µM
IC50 [10]: 3.5 µM
IC50 [11]: 10 µM
IC50 [12]: 3.5 µM

More lines, main results first:

IC50 [2]: 0.05 µM
Structure (SMILES): COc1ccc(NS(=O)(=O)c2ccc(/C=C/C(=O)NO)cc2)cc1OC

IC50 [3]: 8 µM
IC50 [5]: 1 µM
IC50 [7]: 8 µM
IC50 [8]: 10 µM
IC50 [9]: 4 µM
IC50 [10]: 2 µM
IC50 [11]: 6 µM
IC50 [12]: 2 µM
Structure (SMILES): Cc1ccc(S(=O)(=O)Nc2ccc(/C=C/C(=O)Nc3ccccc3N)cc2)cc1
IC50 [4]: > 37 µM
IC50 [6]: > 37 µM
Inhibition [13]: 55%

IC50 [2]: 3 µM
Structure (SMILES): COc1ccc(NS(=O)(=O)c2ccc(/C=C/C(=O)Nc3ccccc3N)cc2)cc1OC

IC50 [2]: 0.2 µM
Structure (SMILES): Cc1ccc(NS(=O)(=O)c2ccc(/C=C/C(=O)NO)cc2)cc1
EC [1]: 1 µM

IC50 [2]: 0.2 µM
Structure (SMILES): CN(C)c1cccc2c(S(=O)(=O)Nc3ccc(/C=C/C(=O)NO)cc3)cccc12
EC [1]: 5 µM

IC50 [2]: > 25 µM
Structure (SMILES): O=C(O)/C=C/c1ccc(NS(=O)(=O)c2ccc(-c3ccccc3)cc2)cc1

IC50 [2]: 5 µM
Structure (SMILES): Nc1ccccc1NC(=O)/C=C/C#Cc1ccc(NS(=O)(=O)c2ccccc2)cc1

IC50 [2]: 0.04 µM
Structure (SMILES): O=C(/C=C/c1ccc(NS(=O)(=O)c2cccc3oc4ccccc4c23)cc1)NO
EC [1]: 1 µM

IC50 [3]: 9.5 µM
IC50 [5]: 2 µM
IC50 [7]: 6.5 µM
IC50 [8]: 6.5 µM
IC50 [9]: 3.5 µM
IC50 [10]: 7 µM
IC50 [2]: 2 µM
IC50 [11]: 11.5 µM
IC50 [12]: 9 µM
Structure (SMILES): Cc1ccc(NS(=O)(=O)c2ccc(/C=C/C(=O)Nc3ccccc3N)cc2)cc1
IC50 [4]: 34 µM
IC50 [6]: > 41 µM
Inhibition [13]: 37%

IC50 [3]: 10 µM
IC50 [5]: 2 µM
IC50 [7]: 8 µM
IC50 [8]: 4 µM
IC50 [9]: 2.5 µM
IC50 [10]: 5 µM
IC50 [2]: 1 µM
IC50 [11]: 8 µM
IC50 [12]: 6 µM
Structure (SMILES): COc1ccc(S(=O)(=O)Nc2ccc(/C=C/C(=O)Nc3ccccc3N)cc2)cc1
IC50 [6]: 38 µM
EC [1]: 1 µM

IC50 [2]: 1 µM
Structure (SMILES): Nc1ccccc1NC(=O)/C=C/c1ccc(S(=O)(=O)Nc2ccc(-c3ccccc3)cc2)cc1
EC [1]: 5 µM

IC50 [3]: 2 µM
IC50 [5]: 0.4 µM
IC50 [7]: 2 µM
IC50 [8]: 0.8 µM
IC50 [9]: 0.2 µM
IC50 [10]: 0.75 µM
IC50 [11]: 1.5 µM
IC50 [12]: 0.7 µM
Structure (SMILES): COc1ccc(S(=O)(=O)Nc2ccc(/C=C/C(=O)NO)cc2)cc1OC
IC50 [4]: 5 µM
IC50 [6]: 20 µM
EC [1]: 1 µM

IC50 [2]: 0.1 µM
Structure (SMILES): O=C(/C=C/C#Cc1cccc(NS(=O)(=O)c2ccccc2)c1)NO [OXAMFLATIN]
